Consider 24 compounds from ChEMBL document CHEMBL3259707, “Design and synthesis of human ABCB1 (P-glycoprotein) inhibitors by peptide coupling of diverse chemical scaffolds on carboxyl and amino termini of (S)-valine-derived thiazole amino acid” (J Med Chem, 2014).

Series [1] addresses T1, ATP-dependent translocase ABCB1 (Homo sapiens, UniProt P08183). Description: Inhibition of human P-gp.
In series [2] the target is T1, ATP-dependent translocase ABCB1. Description: Inhibition of human wild type P-gp expressed in BacMam virus infected human HeLa cells assessed as calcein-AM accumulation after 10 mins by flow cytometry. The following applies: for inhibition (INH): human, 10 min. The format is cell-based. Put shortly:
(§1)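 HeLa cells transduced with BacMam WT-P-gp (10–15 particles/cell); 10 mM butyric acid added after 3–4 h, grown overnight at 37 °C. Trypsinized cells exposed to compound, then 0.5 μM calcein-AM for 10 min at 37 °C in the dark. […] Two independent experiments in triplicate, ± SD.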

Series [3] shares this target. The series can be described thus: Inhibition of human wild type P-gp expressed in BacMam virus infected human HeLa cells assessed as calcein-AM accumulation at 10 uM after 10 mins by flow cytometry. It counts as cell-based. Put shortly:
as §1

The nature of series [4]: Retention time of the compound by HPLC analysis. It counts as physicochemical. In a few lines: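 Reverse-phase C18 HPLC, isocratic acetonitrile/water 60:40, 1.0 mL/min, UV 254 nm; purity from major-peak area.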
The nature of series [5]: Retardation factor of the compound using EtOAc-n-hexane at ratio of 1:1 by thin layer chromatography. The format is physicochemical.
Series [6] can be described thus: Retardation factor of the compound using EtOAc-n-hexane at ratio of 3:2 by thin layer chromatography. It counts as physicochemical.
Series [7] is described as follows: Inhibition of mouse P-gp.

T1 sequence (P08183 whole entry): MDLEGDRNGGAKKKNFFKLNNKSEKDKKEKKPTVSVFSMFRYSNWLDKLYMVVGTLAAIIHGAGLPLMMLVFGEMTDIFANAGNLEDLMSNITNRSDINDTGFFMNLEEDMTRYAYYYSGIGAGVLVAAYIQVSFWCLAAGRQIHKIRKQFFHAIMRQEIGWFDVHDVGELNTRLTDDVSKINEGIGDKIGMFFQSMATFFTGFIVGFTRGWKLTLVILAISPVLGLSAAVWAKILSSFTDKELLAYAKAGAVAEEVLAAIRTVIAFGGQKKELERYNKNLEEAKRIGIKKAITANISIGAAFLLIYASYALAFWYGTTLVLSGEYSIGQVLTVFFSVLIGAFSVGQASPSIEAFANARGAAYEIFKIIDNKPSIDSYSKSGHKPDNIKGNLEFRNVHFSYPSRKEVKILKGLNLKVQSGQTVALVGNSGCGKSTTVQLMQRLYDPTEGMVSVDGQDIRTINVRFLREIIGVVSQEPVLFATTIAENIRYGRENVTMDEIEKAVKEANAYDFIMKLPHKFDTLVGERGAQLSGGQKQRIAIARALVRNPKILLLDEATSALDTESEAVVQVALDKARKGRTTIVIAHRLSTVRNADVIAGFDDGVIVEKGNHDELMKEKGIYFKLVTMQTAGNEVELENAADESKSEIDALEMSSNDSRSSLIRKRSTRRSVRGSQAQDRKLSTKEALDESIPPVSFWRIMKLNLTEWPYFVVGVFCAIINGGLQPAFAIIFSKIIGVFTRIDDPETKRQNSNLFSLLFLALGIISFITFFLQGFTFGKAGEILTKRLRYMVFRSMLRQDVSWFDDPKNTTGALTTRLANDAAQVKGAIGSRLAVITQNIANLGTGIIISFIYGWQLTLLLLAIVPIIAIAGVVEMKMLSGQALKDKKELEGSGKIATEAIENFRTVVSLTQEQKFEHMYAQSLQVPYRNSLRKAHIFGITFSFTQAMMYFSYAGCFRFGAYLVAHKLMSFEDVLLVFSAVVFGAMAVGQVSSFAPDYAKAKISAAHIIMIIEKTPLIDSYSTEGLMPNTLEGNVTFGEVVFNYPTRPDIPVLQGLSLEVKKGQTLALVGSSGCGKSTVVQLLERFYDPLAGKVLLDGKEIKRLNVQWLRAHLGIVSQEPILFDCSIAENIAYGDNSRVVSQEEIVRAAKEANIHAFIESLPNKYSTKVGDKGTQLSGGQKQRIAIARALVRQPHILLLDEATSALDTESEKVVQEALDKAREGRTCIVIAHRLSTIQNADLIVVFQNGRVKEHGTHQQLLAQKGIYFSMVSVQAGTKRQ

A word on the IC50: it is the concentration that gives 50% inhibition. Turning to `CCOC(=O)c1csc([C@@H](NC(=O)c2csc([C@@H](NC(=O)c3csc([C@@H](NC(=O)OC(C)(C)C)C(C)C)n3)C(C)C)n2)C(C)C)n1`, the IC50 in series [1] was 1500 nM.
Regarding `COc1ccc(C(C)NC(=O)c2csc([C@@H](NC(=O)c3csc([C@@H](NC(=O)OC(C)(C)C)C(C)C)n3)C(C)C)n2)cc1` (some centres not stated), the IC50 in series [2] is 2000 nM.
As for `COc1ccc(CNC(=O)c2csc([C@@H](NC(=O)c3csc([C@@H](NC(=O)OC(C)(C)C)C(C)C)n3)C(C)C)n2)c(OC)c1`, in series [2] (hela), the IC50 was 2000 nM.
As to `COc1cc2c(cc1OC)C(=O)C(CC1CCN(C(=O)c3csc([C@@H](NC(=O)OC(C)(C)C)C(C)C)n3)CC1)C2` (some centres not stated), in series [3], the “inhibition (INH)” value was 15%. Besides, the Retention_time in series [4] came to 4.7 min. In series [5], the Rf is reported as 0.2.
Take `CCOC(=O)c1csc([C@@H](NC(=O)c2cnc3ccccc3c2)C(C)C)n1`: the “inhibition (INH)” value in series [3] was 2%. In series [4], the Retention_time is 3.3 min. Also, the Rf in series [5] was 0.4.
In the case of `CCOC(=O)c1csc([C@@H](NC(=O)/C=C/c2ccc(OC)c(OC)c2)C(C)C)n1`, the “inhibition (INH)” value in series [3] is 11%. The compound further returned a Retention_time in series [4] of 3.4 min. For the same compound, the Rf in series [5] stood at 0.5.
For `CCOC(=O)c1csc([C@@H](NC(=O)c2cc(OC)c(OC)c(OC)c2)C(C)C)n1`, the “inhibition (INH)” value in series [3] was 10%. This compound also yielded a Retention_time in series [4] of 3.7 min. Moreover, in series [5], the Rf amounted to 0.6.
Turning to `COc1ccc(NC(=O)c2csc([C@@H](NC(=O)c3csc([C@@H](NC(=O)OC(C)(C)C)C(C)C)n3)C(C)C)n2)c(OC)c1`, in series [4], the Retention_time is listed as 7.6 min. Moreover, the Rf in series [5] was found to be 0.55. Also, the IC50 in series [2] was 2500 nM. Also, the “inhibition (INH)” value in series [2] (hela) was “Dose-dependent effect”.
`COc1cc(NC(=O)c2csc([C@@H](NC(=O)c3csc([C@@H](NC(=O)OC(C)(C)C)C(C)C)n3)C(C)C)n2)cc(OC)c1OC` had a Retention_time in series [4] of 8 min. Moreover, the Rf in series [5] was determined as 0.45. Also, in series [2], the half-inhibitory concentration (IC50) was 6500 nM. Moreover, the “inhibition (INH)” value in series [2] (hela) is given as “Dose-dependent effect”.
Consider `CCOC(=O)c1csc([C@@H](NC(=O)c2csc([C@@H](NC(=O)c3ccc(OC)c(OC)c3)C(C)C)n2)C(C)C)n1`, for which, in series [4], the Retention_time was found to be 3.5 min. Also, the Rf in series [5] turned out to be 0.4. Also, the 50% inhibitory concentration (IC50) in series [2] is 16000 nM. Besides, the “inhibition (INH)” value in series [2] (hela) is reported as “Dose-dependent effect”.
Regarding `CCOC(=O)c1csc([C@@H](NC(=O)c2csc([C@@H](NC(=O)c3cc(OC)c(OC)c(OC)c3)C(C)C)n2)C(C)C)n1`, in series [3], the “inhibition (INH)” value is 55%. In addition, in series [4], the Retention_time was 3.6 min. In addition, the Rf in series [5] stood at 0.4.
For the compound `COc1ccc([C@@H](C)NC(=O)c2csc([C@@H](NC(=O)c3cc(OC)c(OC)c(OC)c3)C(C)C)n2)cc1`, the “inhibition (INH)” value in series [3] is 24%. This compound registered a Retention_time in series [4] of 3.9 min. Besides, the Rf in series [5] was found to be 0.45.
For `COc1cc(NC(=O)c2csc([C@@H](NC(=O)c3cc(OC)c(OC)c(OC)c3)C(C)C)n2)cc(OC)c1`, in that order: 37%, 4.3 min and 0.55.
For `COc1cc(NC(=O)c2csc([C@@H](NC(=O)c3cc(OC)c(OC)c(OC)c3)C(C)C)n2)cc(OC)c1OC`, in that order: 58%, 3.3 min and 0.4.
Regarding `COc1cc(CNC(=O)c2csc([C@@H](NC(=O)c3cc(OC)c(OC)c(OC)c3)C(C)C)n2)cc(OC)c1OC`, in series [3], the “inhibition (INH)” value is on record as 4%. The compound also showed a Retention_time in series [4] of 2.7 min. In series [5], the Rf was found to be 0.3.
As for `COc1cc(C(=O)N[C@H](c2nc(C(=O)NCc3ccc4c(c3)OCO4)cs2)C(C)C)cc(OC)c1OC`, the “inhibition (INH)” value in series [3] is on record as 20%. Moreover, the Retention_time in series [4] was determined as 3.1 min. Also, the Rf in series [6] turned out to be 0.35.
On to `COc1cc(C(=O)N[C@H](c2nc(C(=O)Nc3ccc4c(c3)OCO4)cs2)C(C)C)cc(OC)c1OC`, for which, in series [3], the “inhibition (INH)” value is on record as 40%. The Retention_time in series [4] is given as 3.5 min. In series [6], the Rf stood at 0.5.
For `COc1cc2c(cc1OC)CN(C(=O)c1csc([C@@H](NC(=O)c3cc(OC)c(OC)c(OC)c3)C(C)C)n1)CC2`, in that order: 16%, 2.8 min and 0.3.
Consider `COc1cc(C(=O)N[C@H](c2nc(C(=O)NC3Cc4ccccc4C3)cs2)C(C)C)cc(OC)c1OC`, for which the “inhibition (INH)” value in series [3] is 47%. The compound also gave a Retention_time in series [4] of 4.1 min. In addition, the Rf in series [6] amounted to 0.5.
The like results for `COc1cc(C(=O)N[C@H](c2nc(C(=O)NCCc3ccccn3)cs2)C(C)C)cc(OC)c1OC` were, in that order, 5%, 2.2 min and 0.2.
As to `COc1cc(C(=O)N[C@H](c2nc(C(=O)NCc3ccc(-c4ccccc4)cc3)cs2)C(C)C)cc(OC)c1OC`, the “inhibition (INH)” value in series [3] was 23%. Moreover, the Retention_time in series [4] was 6.3 min. Moreover, in series [6], the Rf is on record as 0.5.
As for `COc1cc(C(=O)N[C@H](c2nc(C(=O)Nc3ccc(C(=O)c4ccccc4)cc3)cs2)C(C)C)cc(OC)c1OC`, in series [3], the “inhibition (INH)” value is given as 18%. The compound further came in with a Retention_time in series [4] of 6.8 min. Further, the Rf in series [6] worked out at 0.5.
With `COc1cc(C(=O)N[C@H](c2nc(C(=O)Nc3ccccc3C(=O)c3ccc(F)cc3)cs2)C(C)C)cc(OC)c1OC`, in series [3], the “inhibition (INH)” value is recorded as 54%. The Retention_time in series [4] stood at 9.5 min. In addition, in series [6], the Rf was 0.4.
With `CC(C)[C@H]1NC(=O)c2csc(n2)[C@@H](C(C)C)NC(=O)c2csc(n2)[C@@H](C(C)C)NC(=O)c2csc1n2`, in series [7], the midpoint of inhibition, the IC50, lay at 8400 nM.
